Peptide text beside a SMILES is read from it.

The nature of data set [1]: CF assay: carrier-mediated heptaarginine. The class given is in vitro ADME. The conditions noted are these: EYPC⊃CF LUVs, 1 μM Trp-Arg7, pEC50 from EC50 in mM, 10% error (SD). The gist of the method: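 Egg-yolk phosphatidylcholine LUVs (4 μM phospholipid) loaded with self-quenched carboxyfluorescein; efflux read as dequenching (λex 492 nm, λem 517 nm) over time. Carrier added at t = 50 s, Trp-Arg7 (1 μM) at 100 s, Triton X-100 lysis at 600 s for normalisation. Kinetics run across carrier concentrations; normalised traces converted to dose–response curves; Hill fit gives Ymax, EC50 and Ea.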

A short description of data set [2]: CF assay: cargo dose-response with COSAN 2 as carrier. The format is in vitro ADME. The conditions noted are these: for transport of cargo by COSAN 2 (in words): EYPC⊃CF liposomes, 4 μM COSAN 2, pH 7.4; for Et (transport efficiency = Ymax (pEC50)/f, f = 41.8): EYPC vesicles, 4 μM COSAN 2, n.a = no detectable activity, 10% error (SD).

With `O=C(O)CCCc1ccc2ccc3cccc4ccc1c2c34` [PyBu, pyrenebutyrate], the “Ea (activator efficiency = Ymax (pEC50)/f, f = 20.6)” value in data set [1] worked out at 4.8. On to `NCCCC[C@H](NC(=O)[C@H](CCCCN)NC(=O)[C@H](CCCCN)NC(=O)[C@@H](N)Cc1c[nH]c2ccccc12)C(=O)O` [Trp-(Lys)3, tryptophan-trilysine] (H-WKKK-OH), for which the “transport of cargo by COSAN 2 (in words)” value in data set [2] was “not transported”. Still for that read-out and setting: the value for `N[C@@H](Cc1c[nH]c2ccccc12)C(=O)NCC(=O)NCC(=O)NCC(=O)NCC(=O)NCC(=O)NCC(=O)O` [Trp-Gly6, tryptophan-hexaglysine] (H-WGGGGGG-OH) was “not transported”. `NCCCC[C@H](NC(=O)[C@H](CCCCN)NC(=O)[C@H](CCCCN)NC(=O)[C@H](CCCCN)NC(=O)[C@H](CCCCN)NC(=O)[C@H](CCCCN)NC(=O)[C@H](CCCCN)NC(=O)[C@@H](N)Cc1c[nH]c2ccccc12)C(=O)O` [Trp-Lys7, tryptophan-heptalysine] (H-WKKKKKKK-OH): the “transport of cargo by COSAN 2 (in words)” value in data set [2] is listed as “efficient transport”. For the molecule `CC(C)C[C@H](NC(=O)[C@@H](NC(=O)[C@@H](N)Cc1ccc(O)cc1)[C@@H](C)O)C(=O)N[C@H](C(=O)N[C@H](C(=O)N[C@@H](CCCCN)C(=O)O)C(C)C)[C@@H](C)O` [Tyr-Thr-Leu-Thr-Val-Lys, tyrosine-threonine-leucine-threonine-valine-lysine] (H-YTLTVK-OH), the “transport of cargo by COSAN 2 (in words)” value in data set [2] was “not transported”.

Regarding phalloidin, the “transport of cargo by COSAN 2 (in words)” value in data set [2] is “not transported”. With polylysine, the “Et (transport efficiency = Ymax (pEC50)/f, f = 41.8)” value in data set [2] was determined as 10.0. Still for that read-out and setting: the value for protamine was 9.0.

The values are drawn from PMC10288510 (Journal of the American Chemical Society, 2023).
